Experimental data from ChEMBL document CHEMBL1153402, “Pyrido[2,3-e]-1,2,4-triazolo[4,3-a]pyrazin-1-one as a new scaffold to develop potent and selective human A3 adenosine receptor antagonists. Synthesis, pharmacological evaluation, and ligand-receptor modeling studies” (J Med Chem, 2009).

Columns and labels:
Adenosine receptor A1 = target: T1, Adenosine receptor A1 (Bos taurus, UniProt P28190); assay: Displacement of [3H]DPCPX from bovine brain cortical membrane adenosine A1 receptor
T1 sequence (P28190 whole entry): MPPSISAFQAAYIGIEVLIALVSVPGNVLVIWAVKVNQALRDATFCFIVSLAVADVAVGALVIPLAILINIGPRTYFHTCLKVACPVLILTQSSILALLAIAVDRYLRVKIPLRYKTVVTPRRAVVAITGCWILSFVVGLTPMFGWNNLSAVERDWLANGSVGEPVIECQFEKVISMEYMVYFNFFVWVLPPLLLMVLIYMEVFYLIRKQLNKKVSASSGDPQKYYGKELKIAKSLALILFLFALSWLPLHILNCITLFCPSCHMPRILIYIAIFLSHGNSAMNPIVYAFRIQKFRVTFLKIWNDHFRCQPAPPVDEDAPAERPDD

Adenosine receptor A3 = target: T2, Adenosine receptor A3 (Homo sapiens, UniProt P0DMS8); assay: Displacement of [125I]AB-MECA from human cloned adenosine A3 receptor expressed in CHO cells; assay type: cell-based
T2 sequence (P0DMS8 whole entry): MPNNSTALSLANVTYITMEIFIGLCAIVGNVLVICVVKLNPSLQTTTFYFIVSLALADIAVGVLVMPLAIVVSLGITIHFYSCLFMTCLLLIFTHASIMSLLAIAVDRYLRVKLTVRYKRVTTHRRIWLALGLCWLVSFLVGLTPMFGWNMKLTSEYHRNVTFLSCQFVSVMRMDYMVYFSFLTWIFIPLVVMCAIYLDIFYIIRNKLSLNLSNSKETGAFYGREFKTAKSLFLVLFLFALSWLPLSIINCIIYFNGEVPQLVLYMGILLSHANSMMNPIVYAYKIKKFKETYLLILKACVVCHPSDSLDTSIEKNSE

[1] = Displacement of [3H]CGS 21680 from bovine striatal membrane adenosine A2A receptor; set-up: species or system Bos taurus
Bos taurus [2] = species on record: Bos taurus; assay: Displacement of [3H]CGS 21680 from bovine striatal membrane adenosine A2A receptor at 20 uM
Summary of the method: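 IC50 from five concentrations in triplicate, nonlinear regression; Ki via Cheng–Prusoff from four assays. Single-point values as percent inhibition at 20 μM.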

Bos taurus [3] = species on record: Bos taurus; assay: Displacement of [3H]CGS 21680 from bovine striatal membrane adenosine A2A receptor at 10 uM
[4] = target: T3, Adenosine receptor A1 (Bos taurus) (UniProt P28190); assay: Displacement of [3H]DPCPX from bovine brain cortical membrane adenosine A1 receptor at 10 uM
T3 sequence (whole entry): T1 sequence (P28190 whole entry)

[5] = target: T4, Adenosine receptor A3 (Homo sapiens) (UniProt P0DMS8); assay: Displacement of [125I]AB-MECA from human cloned adenosine A3 receptor expressed in CHO cells at 1 uM; assay type: cell-based
T4 sequence (whole entry): T2 sequence (P0DMS8 whole entry)
Summary of the method: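 IC50 from five displacer concentrations, each in triplicate, by nonlinear regression; Ki by Cheng–Prusoff. Ki as mean of four separate assays, each in triplicate; single-point values as percent inhibition of specific binding at 1 μM.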

Adenosine receptor A2a = Adenosine receptor A2a (Homo sapiens, UniProt P29274); assay: Displacement of [3H]NECA from human cloned adenosine A2A receptor expressed in CHO cells at 10 uM; assay type: cell-based
Summary of the method: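 CHO cell membranes stably expressing hA1 or hA2A; radioligands [3H]DPCPX (hA1, Kd 3 nM) and [3H]NECA (hA2A, Kd 30 nM). IC50 from five displacer concentrations in triplicate, nonlinear regression; Ki by Cheng–Prusoff; four separate assays. Single-point values as percent inhibition of specific binding at 10 μM.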

[6] = target: T3, Adenosine receptor A1 (Bos taurus); assay: Displacement of [3H]DPCPX from bovine brain cortical membrane adenosine A1 receptor at 20 uM
Summary of the method: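 Bovine cerebral cortical membranes; [3H]DPCPX displacement (Kd 0.3 nM). IC50 from five displacer concentrations in triplicate; Ki by Cheng–Prusoff, mean of four assays.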

Chain of Adenosine receptor A2a (P29274 whole entry): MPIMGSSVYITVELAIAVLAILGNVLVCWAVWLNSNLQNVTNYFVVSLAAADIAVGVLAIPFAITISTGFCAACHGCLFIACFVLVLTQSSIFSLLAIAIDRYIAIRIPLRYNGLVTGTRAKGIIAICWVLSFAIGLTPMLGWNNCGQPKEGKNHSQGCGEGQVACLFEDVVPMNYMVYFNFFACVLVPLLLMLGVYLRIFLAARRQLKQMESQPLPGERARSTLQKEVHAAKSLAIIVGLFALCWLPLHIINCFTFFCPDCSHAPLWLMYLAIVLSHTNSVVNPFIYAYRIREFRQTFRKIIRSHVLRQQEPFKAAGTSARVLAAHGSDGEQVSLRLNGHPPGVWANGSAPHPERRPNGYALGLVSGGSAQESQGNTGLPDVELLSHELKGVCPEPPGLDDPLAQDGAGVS

Ki (Adenosine receptor A1)	Ki (Adenosine receptor A3)	Activity (Bos taurus [2])	Activity [5]	SMILES	further results
0.0031 µM	0.656 µM			Nc1nc2ncccc2n2c(=O)n(-c3ccccc3)nc12	Ki [1]: 0.0926 µM
	0.116 µM			O=c1n(-c2ccccc2)nc2c(NC3CCCC3)nc3c([N+](=O)[O-])cccc3n12	
0.0707 µM	0.335 µM	12%		O=C(c1ccccc1)N(C(=O)c1ccccc1)c1nc2ncccc2n2c(=O)n(-c3ccccc3)nc12	
			36%	COc1ccc(-n2nc3c(NC(C)=O)nc4c([N+](=O)[O-])cccc4n3c2=O)cc1	Activity (Bos taurus [3]): 7%; Activity [4]: 0%
0.449 µM		0%	32%	O=c1[nH]c2ncccc2n2c(=O)n(-c3ccc(O)cc3)nc12	
0.014 µM	0.138 µM	59%		CC(=O)Nc1nc2ncccc2n2c(=O)n(-c3ccccc3)nc12	
			45%	Nc1nc2c([N+](=O)[O-])cccc2n2c(=O)n(-c3ccc(O)cc3)nc12	
0.306 µM	0.59 µM	26%		O=c1[nH]c2ncccc2n2c(=O)n(-c3ccc(F)cc3)nc12	
0.145 µM	0.251 µM	12%		O=c1[nH]c2ncccc2n2c(=O)n(-c3ccccc3)nc12	Activity (Adenosine receptor A2a): 0%
1.1 µM	0.158 µM			COc1ccc(-n2nc3c(N)nc4ncccc4n3c2=O)cc1	Ki [1]: 0.413 µM
			27%	O=C(c1ccccc1)N(C(=O)c1ccccc1)c1nc2c([N+](=O)[O-])cccc2n2c(=O)n(-c3ccccc3)nc12	Activity (Bos taurus [3]): 0%; Activity [4]: 39%
			18%	CC(=O)Nc1nc2c([N+](=O)[O-])cccc2n2c(=O)n(-c3ccccc3)nc12	Activity (Bos taurus [3]): 36%
0.112 µM	1.34 µM			Nc1nc2ncccc2n2c(=O)n(-c3ccc(O)cc3)nc12	Ki [1]: 0.832 µM
				COc1ccc(-n2nc3c(N(C(=O)c4ccccc4)C(=O)c4ccccc4)nc4c([N+](=O)[O-])cccc4n3c2=O)cc1	Activity (Bos taurus [3]): 0%; Activity [4]: 20%
		17%	0%	CCOC(=O)c1ccc(-n2nc3c(N)nc4ncccc4n3c2=O)cc1	Activity [6]: 39%
		0%	0%	CCOC(=O)c1ccc(-n2nc3c(=O)[nH]c4ncccc4n3c2=O)cc1	Activity [6]: 16%
				CCCn1c(=O)c2[nH]c(C3CCCC3)nc2n(CCC)c1=O [1,3-DIPROPYL-8-CYCLOPENTYLXANTHINE [DPCPX]]	Ki [1]: 0.337 µM
		7%	0%	O=C(O)c1ccc(-n2nc3c(=O)[nH]c4ncccc4n3c2=O)cc1	Activity [6]: 30%
	0.279 µM			O=c1[nH]c2c([N+](=O)[O-])cccc2n2c(=O)n(-c3ccccc3)nc12	
	0.281 µM			O=c1n(-c2ccccc2)nc2c(NC3CCCCC3)nc3c([N+](=O)[O-])cccc3n12	
				O=C(Nc1nc2c([N+](=O)[O-])cccc2n2c(=O)n(-c3ccccc3)nc12)c1ccccc1	Activity (Bos taurus [3]): 0%; Activity [4]: 32%
0.181 µM	0.49 µM			Nc1nc2ncccc2n2c(=O)n(-c3ccc(F)cc3)nc12	Ki [1]: 1.51 µM
			21%	O=c1[nH]c2c([N+](=O)[O-])cccc2n2c(=O)n(-c3ccc(O)cc3)nc12	
				COc1ccc(-n2nc3c(NC(=O)c4ccccc4)nc4c([N+](=O)[O-])cccc4n3c2=O)cc1	Activity (Bos taurus [3]): 15%; Activity [4]: 35%
